Source: ChEMBL document CHEMBL2384936, “Synthesis and evaluation of antimicrobial activity of hydrazones derived from 3-oxido-1H-imidazole-4-carbohydrazides” (Eur J Med Chem, 2013)
Activity calls are given as the source filed them.

Legend:
Assay type in all cases: functional
Staphylococcus aureus [1] = test: Antibacterial activity against Staphylococcus aureus ATCC 29213 assessed as growth inhibition after 18 hrs by broth microdilution method; details: ATCC 29213, 18 h
Method in brief: (§1)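 Broth microdilution in Mueller–Hinton broth with 1–600 µg/mL compound added from DMSO stocks. Inoculum adjusted to 0.5 McFarland. Strains stored at -80 °C and subcultured on blood agar before use. Incubation 37 °C for 18 h with OD600 read. MIC taken as the lowest concentration preventing growth, run in triplicate following CLSI. Vancomycin and oxacillin served as controls.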

Escherichia coli [2] = test: Antibacterial activity against Escherichia coli NCTC 8192 assessed as growth inhibition after 18 hrs by broth microdilution method
Method in brief: (§2)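 Frozen stocks (-80 °C, tryptic soy broth with 15% glycerol); S. aureus subcultured on blood agar and identified by catalase, coagulase and clumping factor. Inoculum at 0.5 McFarland. MIC = lowest concentration preventing growth; triplicates, per CLSI.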

Staphylococcus aureus [3] = test: Bactericidal activity against Staphylococcus aureus isolate D15 derived from bone after 18 hrs by broth microdilution method; details: isolate D15, 18 h
Method in brief: (§3)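 Broth microdilution, then contents of wells without visible growth plated onto Mueller–Hinton agar and incubated 35 °C for 18 h. Triplicates, per CLSI.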

Staphylococcus aureus [4] = test: Antibacterial activity against Staphylococcus aureus isolate D12 derived from ulcer and furuncle assessed as growth inhibition after 18 hrs by broth microdilution method; details: isolate D12, 18 h; method in brief: as §2
Staphylococcus aureus [5] = test: Antibacterial activity against Staphylococcus aureus isolate F7 derived from ulcer and furuncle assessed as growth inhibition after 18 hrs by broth microdilution method; details: isolate F7, 18 h; method in brief: as §2
Staphylococcus aureus [6] = test: Bactericidal activity against Staphylococcus aureus isolate D12 derived from ulcer and furuncle after 18 hrs by broth microdilution method; details: isolate D12, 18 h; method in brief: as §3
Staphylococcus aureus [7] = test: Antibacterial activity against Staphylococcus aureus isolate F1 derived from ulcer and furuncle assessed as growth inhibition after 18 hrs by broth microdilution method; details: isolate F1, 18 h; method in brief: as §2
Staphylococcus aureus [8] = test: Antibacterial activity against Staphylococcus aureus ATCC 6538 assessed as growth inhibition after 18 hrs by broth microdilution method; details: ATCC 6538, 18 h; method in brief: as §1
Staphylococcus aureus [9] = test: Antibacterial activity against Staphylococcus aureus isolate C19 derived from naso-pharynx assessed as growth inhibition after 18 hrs by broth microdilution method; details: isolate C19, 18 h; method in brief: as §2
Staphylococcus aureus [10] = test: Antibacterial activity against Staphylococcus aureus isolate C4 derived from naso-pharynx assessed as growth inhibition after 18 hrs by broth microdilution method; details: isolate C4, 18 h; method in brief: as §2
Staphylococcus aureus [11] = test: Bactericidal activity against Staphylococcus aureus ATCC 29213 after 18 hrs by broth microdilution method; details: ATCC 29213, 18 h; method in brief: as §3
Staphylococcus aureus [12] = test: Bactericidal activity against Staphylococcus aureus isolate C7 derived from naso-pharynx after 18 hrs by broth microdilution method; details: isolate C7, 18 h; method in brief: as §3
Staphylococcus aureus [13] = test: Antibacterial activity against Staphylococcus aureus isolate F12 derived from ulcer and furuncle assessed as growth inhibition after 18 hrs by broth microdilution method; details: isolate F12, 18 h; method in brief: as §2
Staphylococcus aureus [14] = test: Antibacterial activity against Staphylococcus aureus isolate D14 derived from bone assessed as growth inhibition after 18 hrs by broth microdilution method; details: isolate D14, 18 h; method in brief: as §2
Staphylococcus aureus [15] = test: Bactericidal activity against Staphylococcus aureus isolate F7 derived from ulcer and furuncle after 18 hrs by broth microdilution method; details: isolate F7, 18 h; method in brief: as §3
Staphylococcus aureus [16] = test: Bactericidal activity against Staphylococcus aureus isolate C19 derived from naso-pharynx after 18 hrs by broth microdilution method; details: isolate C19, 18 h; method in brief: as §3
Staphylococcus aureus [17] = test: Antibacterial activity against Staphylococcus aureus isolate D15 derived from bone assessed as growth inhibition after 18 hrs by broth microdilution method; details: isolate D15, 18 h; method in brief: as §2
Staphylococcus aureus [18] = test: Antibacterial activity against Staphylococcus aureus isolate D17 derived from bone assessed as growth inhibition after 18 hrs by broth microdilution method; details: isolate D17, 18 h; method in brief: as §2
Escherichia coli [19] = test: Bactericidal activity against Escherichia coli NCTC 8192 after 18 hrs by broth microdilution method; method in brief: as §3
Staphylococcus aureus [20] = test: Bactericidal activity against Staphylococcus aureus isolate C4 derived from naso-pharynx after 18 hrs by broth microdilution method; details: isolate C4, 18 h; method in brief: as §3
Staphylococcus aureus [21] = test: Antibacterial activity against Staphylococcus aureus isolate D20 derived from bone assessed as growth inhibition after 18 hrs by broth microdilution method; details: isolate D20, 18 h; method in brief: as §2
Staphylococcus aureus [22] = test: Bactericidal activity against Staphylococcus aureus isolate F1 derived from ulcer and furuncle after 18 hrs by broth microdilution method; details: isolate F1, 18 h; method in brief: as §3
Staphylococcus aureus [23] = test: Bactericidal activity against Staphylococcus aureus isolate D17 derived from bone after 18 hrs by broth microdilution method; details: isolate D17, 18 h; method in brief: as §3
Staphylococcus aureus [24] = test: Bactericidal activity against Staphylococcus aureus isolate D20 derived from bone after 18 hrs by broth microdilution method; details: isolate D20, 18 h; method in brief: as §3
Staphylococcus aureus [25] = test: Antibacterial activity against Staphylococcus aureus isolate C7 derived from naso-pharynx assessed as growth inhibition after 18 hrs by broth microdilution method; details: isolate C7, 18 h; method in brief: as §2
[26] = system: Staphylococcus epidermidis; test: Bactericidal activity against Staphylococcus epidermidis ATCC 12228 after 18 hrs by broth microdilution method; details: ATCC 12228, 18 h; method in brief: as §3
Staphylococcus aureus [27] = test: Antibacterial activity against Staphylococcus aureus isolate C8 derived from naso-pharynx assessed as growth inhibition after 18 hrs by broth microdilution method; details: isolate C8, 18 h; method in brief: as §2
Staphylococcus aureus [28] = test: Bactericidal activity against Staphylococcus aureus isolate C8 derived from naso-pharynx after 18 hrs by broth microdilution method; details: isolate C8, 18 h; method in brief: as §3
Staphylococcus aureus [29] = test: Bactericidal activity against Staphylococcus aureus ATCC 6538 after 18 hrs by broth microdilution method; details: ATCC 6538, 18 h; method in brief: as §3
[30] = system: Staphylococcus epidermidis; test: Antibacterial activity against Staphylococcus epidermidis ATCC 12228 assessed as growth inhibition after 18 hrs by broth microdilution method; details: ATCC 12228, 18 h; method in brief: as §2
Staphylococcus aureus [31] = test: Bactericidal activity against Staphylococcus aureus isolate F12 derived from ulcer and furuncle after 18 hrs by broth microdilution method; details: isolate F12, 18 h; method in brief: as §3
Staphylococcus aureus [32] = test: Bactericidal activity against Staphylococcus aureus isolate D14 derived from bone after 18 hrs by broth microdilution method; details: isolate D14, 18 h; method in brief: as §3

CN[C@H](CC(C)C)C(=O)N[C@H]1C(=O)N[C@@H](CC(N)=O)C(=O)N[C@H]2C(=O)N[C@H]3C(=O)N[C@H](C(=O)N[C@H](C(=O)O)c4cc(O)cc(O)c4-c4cc3ccc4O)[C@H](O)c3ccc(c(Cl)c3)Oc3cc2cc(c3O[C@@H]2O[C@H](CO)[C@@H](O)[C@H](O)[C@H]2O[C@H]2C[C@](C)(N)[C@H](O)[C@H](C)O2)Oc2ccc(cc2Cl)[C@H]1O [VANCOMYCIN]
3 µg/mL: MBC (Staphylococcus aureus [11]) | MBC [26] | MIC [30]
35 µg/mL: MIC (Staphylococcus aureus [5]) | MBC (Staphylococcus aureus [12]) | MBC (Staphylococcus aureus [15]) | MIC (Staphylococcus aureus [25])
1.5 µg/mL: MIC (Staphylococcus aureus [1]) | MIC (Staphylococcus aureus [8]) | MBC (Staphylococcus aureus [29])
inactive: MIC (Escherichia coli [2]) | MBC (Escherichia coli [19])
10 µg/mL: MIC (Staphylococcus aureus [10]) | MIC (Staphylococcus aureus [13]) | MBC (Staphylococcus aureus [20]) | MBC (Staphylococcus aureus [31])
75 µg/mL: MBC (Staphylococcus aureus [3]) | MIC (Staphylococcus aureus [4]) | MBC (Staphylococcus aureus [6]) | MIC (Staphylococcus aureus [7]) | MIC (Staphylococcus aureus [9]) | MIC (Staphylococcus aureus [14]) | MBC (Staphylococcus aureus [16]) | MIC (Staphylococcus aureus [17]) | MIC (Staphylococcus aureus [18]) | MIC (Staphylococcus aureus [21]) | MBC (Staphylococcus aureus [22]) | MBC (Staphylococcus aureus [23]) | MBC (Staphylococcus aureus [24]) | MIC (Staphylococcus aureus [27]) | MBC (Staphylococcus aureus [28]) | MBC (Staphylococcus aureus [32])
